MIC and Ratio data for six compounds are collected here from ChEMBL document CHEMBL1806444, “Synthesis of new chalcone derivatives bearing 2,4-thiazolidinedione and benzoic acid moieties as potential anti-bacterial agents” (2011).

What is called MIC is the lowest concentration that inhibits growth of the organism.

≈ marks a conversion by molar mass, not a printed value.

Common to all, as to format: functional
Assay [1] concerns Escherichia coli. Briefly: Antibacterial activity against 10^5 CFU/mL Escherichia coli 1682 assessed as inhibition of bacterial growth after 24 hrs by microtiter enzyme-linked immunosorbent assay. As to conditions: Escherichia coli, 1682, 24 h.
Assay [2] concerns Staphylococcus aureus. Briefly: Antibacterial activity against 10^5 CFU/mL quinolone-resistant Staphylococcus aureus CCARM 3505 assessed as inhibition of bacterial growth after 24 hrs by microtiter enzyme-linked immunosorbent assay. The following applies: CCARM 3505, 24 h. In short, it runs like this:
(§1)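 Broth microdilution MIC. Bacteria grown to mid-log phase in Mueller-Hinton broth, diluted 1000-fold, and inoculated at 10⁵ CFU/mL in MHB, 0.2 mL/well in 96-well plates. Compounds dissolved in DMSO, final DMSO not exceeding 0.05%, in serial dilutions. Oxacillin and norfloxacin served as positive controls. MIC is the lowest concentration giving complete growth inhibition after 24 h at 37 °C.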

In assay [3] the test system is Staphylococcus aureus. Briefly: Antibacterial activity against 10^5 CFU/mL Staphylococcus aureus RN4220 assessed as inhibition of bacterial growth after 24 hrs by microtiter enzyme-linked immunosorbent assay. As to conditions: RN4220, 24 h.
The subject of assay [4] is Staphylococcus aureus. Briefly: Antibacterial activity against 10^5 CFU/mL methicillin-resistant Staphylococcus aureus CCARM 3167 assessed as inhibition of bacterial growth after 24 hrs by microtiter enzyme-linked immunosorbent assay. As to conditions: CCARM 3167, 24 h. In short, it runs like this: as §1
For assay [5], the system named is Staphylococcus aureus. Description: Antibacterial activity against 10^5 CFU/mL Staphylococcus aureus KCTC 503 assessed as inhibition of bacterial growth after 24 hrs by microtiter enzyme-linked immunosorbent assay. As to conditions: KCTC 503, 24 h.
For assay [6], the system named is Staphylococcus aureus. Description: Antibacterial activity against 10^5 CFU/mL quinolone-resistant Staphylococcus aureus CCARM 3519 assessed as inhibition of bacterial growth after 24 hrs by microtiter enzyme-linked immunosorbent assay. As to conditions: CCARM 3519, 24 h. In short, it runs like this: as §1
For assay [7], the system named is Staphylococcus aureus. Description: Antibacterial activity against 10^5 CFU/mL methicillin-resistant Staphylococcus aureus CCARM 3506 assessed as inhibition of bacterial growth after 24 hrs by microtiter enzyme-linked immunosorbent assay. As to conditions: CCARM 3506, 24 h. In short, it runs like this: as §1
In assay [8] the test system is Escherichia coli. Description: Antibacterial activity against 10^5 CFU/mL Escherichia coli 1356 assessed as inhibition of bacterial growth after 24 hrs by microtiter enzyme-linked immunosorbent assay. The following applies: Escherichia coli, 1356, 24 h.
The subject of assay [9] is Staphylococcus aureus. Briefly: Ratio of Norfloxacin MIC to compound MIC for methicillin-resistant Staphylococcus aureus CCARM 3167.
Assay [10] has as its system Staphylococcus aureus. Description: Ratio of oxacillin MIC to compound MIC for methicillin-resistant Staphylococcus aureus CCARM 3167.
Assay [11] has as its system Staphylococcus aureus. Description: Ratio of oxacillin MIC to compound MIC for methicillin-resistant Staphylococcus aureus CCARM 3506.
Assay [12] relates to Staphylococcus aureus. Description: Ratio of Norfloxacin MIC to compound MIC for methicillin-resistant Staphylococcus aureus CCARM 3506.

Regarding `O=C(O)c1ccc(CN2C(=O)S/C(=C\c3ccc(/C=C/C(=O)c4ccccc4Cl)cc3)C2=O)cc1`, the MIC with Escherichia coli [1] was over 64 µg/mL; with Staphylococcus aureus [2], 2 µg/mL (≈ 3.97 µM); with Staphylococcus aureus [3], 1 µg/mL (≈ 1.98 µM); with Staphylococcus aureus [4], 1 µg/mL (≈ 1.98 µM); with Staphylococcus aureus [5] it was 2 µg/mL (≈ 3.97 µM); in the assay on Staphylococcus aureus [6], 2 µg/mL (≈ 3.97 µM). Further, the MIC with Staphylococcus aureus [7] is 1 µg/mL (≈ 1.98 µM); in the assay on Escherichia coli [8], over 64 µg/mL.
Take `CCn1cc(C(=O)O)c(=O)c2cc(F)c(N3CCNCC3)cc21` [NORFLOXACIN]: the MIC was 16 µg/mL (≈ 50.1 µM) in the assay on Escherichia coli [1]; over 64 µg/mL in the assay with Staphylococcus aureus [2]; 2 µg/mL (≈ 6.26 µM) in the assay with Staphylococcus aureus [3]; 8 µg/mL (≈ 25.1 µM) with Staphylococcus aureus [4]; 2 µg/mL (≈ 6.26 µM) in the assay with Staphylococcus aureus [5]; over 64 µg/mL in the assay with Staphylococcus aureus [6]. The MIC was found to be 4 µg/mL (≈ 12.5 µM) with Staphylococcus aureus [7] and 16 µg/mL (≈ 50.1 µM) in the assay with Escherichia coli [8].
Consider `O=C(O)c1ccc(CN2C(=O)S/C(=C\c3ccc(/C=C/C(=O)c4ccccc4Br)cc3)C2=O)cc1`, for which the MIC in the assay with Escherichia coli [1] is over 64 µg/mL; with Staphylococcus aureus [2], 2 µg/mL (≈ 3.65 µM); in the assay on Staphylococcus aureus [3], 2 µg/mL (≈ 3.65 µM); in the assay with Staphylococcus aureus [4], 1 µg/mL (≈ 1.82 µM); in the assay on Staphylococcus aureus [5], 4 µg/mL (≈ 7.29 µM); in the assay on Staphylococcus aureus [6], 2 µg/mL (≈ 3.65 µM). Moreover, the MIC is 1 µg/mL (≈ 1.82 µM) in the assay on Staphylococcus aureus [7] and over 64 µg/mL in the assay on Escherichia coli [8].
Regarding `O=C(O)c1ccc(CN2C(=O)S/C(=C\c3ccc(/C=C/C(=O)c4ccccc4)cc3)C2=O)cc1`, the MIC is over 64 µg/mL in the assay with Escherichia coli [1]; 2 µg/mL (≈ 4.26 µM) in the assay with Staphylococcus aureus [2]; 1 µg/mL (≈ 2.13 µM) in the assay with Staphylococcus aureus [3]; 1 µg/mL (≈ 2.13 µM) in the assay with Staphylococcus aureus [4]; 2 µg/mL (≈ 4.26 µM) in the assay with Staphylococcus aureus [5]; 2 µg/mL (≈ 4.26 µM) in the assay on Staphylococcus aureus [6]. Moreover, the MIC in the assay with Staphylococcus aureus [7] was 0.5 µg/mL (≈ 1.06 µM); with Escherichia coli [8] it was over 64 µg/mL. Moreover, the Ratio with Staphylococcus aureus [9] is listed as 8; with Staphylococcus aureus [10] it was 64; in the assay with Staphylococcus aureus [11] it was 64; with Staphylococcus aureus [12] it was 8.
As for `Cc1onc(-c2ccccc2)c1C(=O)N[C@@H]1C(=O)N2[C@@H]1SC(C)(C)[C@@H]2C(=O)O` [OXACILLIN], the minimal inhibitory concentration (MIC) with Escherichia coli [1] is over 64 µg/mL; in the assay on Staphylococcus aureus [2] it was 1 µg/mL (≈ 2.49 µM); with Staphylococcus aureus [3] it was 1 µg/mL (≈ 2.49 µM); in the assay with Staphylococcus aureus [4], over 64 µg/mL; in the assay with Staphylococcus aureus [5] it was 1 µg/mL (≈ 2.49 µM); in the assay on Staphylococcus aureus [6], 1 µg/mL (≈ 2.49 µM). Also, the MIC in the assay with Staphylococcus aureus [7] and with Escherichia coli [8] was over 64 µg/mL throughout.
Turning to `COc1ccccc1C(=O)/C=C/c1ccc(/C=C2\SC(=O)N(Cc3ccc(C(=O)O)cc3)C2=O)cc1`, the MIC is over 64 µg/mL with Escherichia coli [1]; 4 µg/mL (≈ 8.01 µM) with Staphylococcus aureus [2]; 2 µg/mL (≈ 4 µM) with Staphylococcus aureus [3]; 2 µg/mL (≈ 4 µM) with Staphylococcus aureus [4]; 4 µg/mL (≈ 8.01 µM) in the assay on Staphylococcus aureus [5]; 2 µg/mL (≈ 4 µM) in the assay with Staphylococcus aureus [6]. For the same compound, the figures for the MIC in the assay on Staphylococcus aureus [7] and with Escherichia coli [8] were 2 µg/mL (≈ 4 µM) and over 64 µg/mL, respectively.
